Active and inactive are the calls of the source. The calls are words filed in the database; no cut-off is given here.
What was measured:
HepG2 [1] = experiment: Enhancement of doxorubicin-induced cytotoxicity against human HepG2 cells after 72 hrs by MTS assay; assay type: functional, cell-based
In short: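 HepG2 cells given the test agent alone or together with 150 nM doxorubicin for 72 h; proliferation by MTS assay; duplicate experiments, n = 3.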

Mus musculus [2] = experiment: Toxicity in B6 mouse assessed as diarrhea at 0.1 mg/kg, ip twice a day for 4 consecutive days measured on day 13; assay type: organism-based; design: dose 0.1 mg/kg, route intraperitoneal; settings: in vivo
In short: (§1)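 Male B6 mice dosed i.p. at 0.1 mg/kg twice daily for four consecutive days; body weight recorded daily over 13 days and signs of acute toxicity such as diarrhea noted.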

H9c2 [3] = experiment: Induction of apoptosis in rat H9c2 cells at 0.5 to 50 nM after 24 hrs by FACS analysis; assay type: cell-based; settings: h9c2, 24 h, 0.05 µM
In short: (§2)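 Rat H9c2 cardiomyoblasts treated 24 h (0.5-50 nM) or 24, 48 and 72 h (20 nM) versus vehicle; annexin V plus propidium iodide labeling and FACS for apoptosis; viability in parallel by MTS; doxorubicin 1 μM as positive control.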

HepG2 [4] = experiment: Cytotoxicity against human HepG2 cells after 72 hrs by MTS assay; assay type: functional, cell-based; settings: Homo sapiens, HepG2, 72 h; read-out: IC50
In short: (§3)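 Human cancer lines treated for 72 h and proliferation/viability read by MTS assay; dose-response curves in duplicate with IC50 taken from the curves; MCF7R is the P-gp (MDR1)-expressing resistant line.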

HeLa [5] = experiment: Induction of stress granules in human HeLa cells assessed as MLN51 and FMRP marker protein at 100 uM after 8 hrs; assay type: functional, cell-based
In short: (§4)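 HeLa on coverslips in DMEM/5% FCS, cultured 24 h, then exposed to 50 nM-500 μM for 30 min to 8 h; immunofluorescence for stress-granule markers MLN51 (rabbit) and FMRP (mouse); cycloheximide 10 μg/mL and puromycin 100 μg/mL (1 h) as positive controls.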

HeLa [6] = experiment: Induction of stress granules in human HeLa cells assessed as MLN51 and FMRP marker protein at 100 uM after 2 hrs; assay type: functional, cell-based; in short: as §4
HL-60 [7] = experiment: Cytotoxicity against human HL60 cells after 72 hrs by MTS assay; assay type: functional, cell-based; settings: HL-60, 72 h
In short: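 HL60 cells exposed to compound for 72 h; proliferation/viability read by MTS assay. IC50 taken from dose-response curves run in duplicate.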

HL-60 [8] = experiment: Induction of apoptosis in human HL60 cells assessed as cell killing at 20 nM after 72 hrs by annexin V flow cytometry; assay type: functional, cell-based
In short: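 HL60 cells treated with 20 nM for 72 h; apoptosis quantified by annexin V staining and flow cytometry.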

[9] = biological target: ATP-dependent translocase ABCB1 (Homo sapiens, UniProt P08183); experiment: Inhibition of P-glycoprotein expressing human MCF7 cells assessed as change in rhodamine 123 efflux at 0.1 to 1 uM; assay type: cell-based
HL-60 [10] = experiment: Antiproliferative activity against human HL60 cells at 50 nM in presence of […] inhibitor 3-methyladenine; assay type: functional, cell-based
In short: (§5)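 HL60 cells exposed for 72 h, with or without co-treatment with Z-VAD-FMK (50 μM), necrostatin-1 (50 μM) or 3-methyladenine (2 mM). Antiproliferative effect was compared against vehicle.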

KB = experiment: Cytotoxicity against human KB cells after 72 hrs by MTS assay; assay type: functional, cell-based; in short: as §3
HCT-15 = experiment: Cytotoxicity against human HCT15 cells after 72 hrs by MTS assay; assay type: functional, cell-based; settings: Homo sapiens, HCT-15, 72 h; read-out: IC50; in short: as §3
HeLa [11] = experiment: Induction of eIF-2alpha phosphorylation in human HeLa cells at 500 uM by Western blotting; assay type: functional, cell-based
In short: (§6)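 HeLa cells treated 1 h with DMSO, sodium arsenite (500 μM, positive control) or compound (100 or 500 μM); 10 μg total protein by SDS-PAGE/Western blot with anti-eIF2α and anti-phospho-eIF2α, ECL detection.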

HL-60 [12] = experiment: Induction of apoptosis in human HL60 cells assessed as caspase 3/7-mediated DEVD-AMC substrate cleavage at 1 to 1000 nM after 48 hrs by spectroscopy; assay type: functional, cell-based
In short: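 HL60 cells treated 48 h, doxorubicin as positive control; whole-cell extracts incubated with DEVD-AMC, fluorescence release followed over time; rate from slope of linear phase, expressed as fold-activation over DMSO-treated control.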

HL-60 [13] = experiment: Antiproliferative activity against human HL60 cells at 50 nM in presence of […] inhibitor necrostatin 1; assay type: functional, cell-based; in short: as §5
H9c2 [14] = experiment: Cytotoxicity against rat H9c2 cells at 20 nM after 48 hrs by FACS analysis; assay type: cell-based; settings: h9c2, 48 h, 0.02 µM; in short: as §2
HeLa [15] = experiment: Induction of caspase 12 translocation from endoplasmic reticulum to nucleus in human HeLa cells at 50 uM after 72 hrs by DAPI staining; assay type: functional, cell-based
In short: (§7)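 HeLa cells treated 72 h with compound or vehicle; immunocytochemistry co-labeling with anti-AIF and anti-caspase-12 antibodies, nuclei stained with DAPI to assess nuclear localization.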

H9c2 [16] = experiment: Cytotoxicity against rat H9c2 cells at 20 nM after 72 hrs by FACS analysis; assay type: cell-based; settings: h9c2, 72 h, 0.02 µM; in short: as §2
HL-60 [17] = experiment: Cell cycle arrest in human HL60 cells assessed as increase in G0/G1 peak at 200 nM after 48 hrs by FACS analysis; assay type: functional, cell-based
In short: (§8)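 HL60 cells treated for 48 h; vehicle control 1% DMSO, doxorubicin as positive control. Propidium iodide staining, DNA content by flow cytometry giving cell-cycle distribution (G2/M, G0-G1 peaks); n = 4, each sample in duplicate.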

H9c2 [18] = experiment: Induction of apoptosis in rat H9c2 cells at 20 nM after 48 hrs by FACS analysis; assay type: cell-based; settings: h9c2, 48 h, 0.02 µM; in short: as §2
HeLa [19] = experiment: Effect on apoptosis inducing factor localization into nucleus in human HeLa cells at 20 nM after 72 hrs; assay type: functional, cell-based
Oryctolagus cuniculus = species: Oryctolagus cuniculus; experiment: Inhibition of capped and polyadenylated luciferase mRNA […] in rabbit reticulocyte lysate at 10000 nM after 1 hr; assay type: functional
In short: (§9)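 Cell-free translation of capped, polyadenylated luciferase mRNA in rabbit reticulocyte lysate, luciferase output as read-out; incubation 1 h; IC50 derived.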

HL-60 [20] = experiment: Cytotoxicity against human HL60 cells at 20 uM after 72 hrs in presence of m-calpain inhibitor N-acetyl-Leu-Leu-methioninal; assay type: functional, cell-based
In short: (§10)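 HL60 cells treated 72 h with or without caspase-12 inhibitor ATAD (10 μM) or m-calpain inhibitor N-acetyl-Leu-Leu-methioninal (20 μM); cytotoxicity compared with vehicle.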

[21] = Inhibition of capped and polyadenylated luciferase mRNA in rabbit reticulocyte lysate; assay type: functional, Oryctolagus cuniculus; in short: as §9
HL-60 [22] = experiment: Cytotoxicity against human HL60 cells at 20 uM after 72 hrs in presence of caspase 12 inhibitor ATAD; assay type: functional, cell-based; in short: as §10
HL-60 [23] = experiment: Induction of apoptosis in human HL60 cells assessed as […] mediated LEHD-AMC substrate cleavage at 1 to 1000 nM after 48 hrs by spectroscopy; assay type: functional, cell-based
HeLa [24] = experiment: Induction of apoptosis inducing factor translocation from […] to nucleus in human HeLa cells at 50 uM after 72 hrs by DAPI staining; assay type: functional, cell-based; in short: as §7
MCF7 [25] = experiment: Cytotoxicity against human MCF7 cells expressing P-glycoprotein after 72 hrs by MTS assay; assay type: functional, cell-based; settings: Homo sapiens, MCF7, 72 h; read-out: IC50; in short: as §3
HL-60 [26] = experiment: Induction of apoptosis in human HL60 cells assessed as caspase 9-mediated […]-AMC substrate cleavage at 1 to 1000 nM after 48 hrs by spectroscopy; assay type: functional, cell-based
Mus musculus [27] = experiment: Toxicity in B6 mouse assessed as body weight loss at 0.1 mg/kg, ip twice a day for 4 consecutive days measured on day 13; assay type: organism-based; design: dose 0.1 mg/kg, route intraperitoneal; settings: in vivo; in short: as §1
HeLa [28] = experiment: Induction of stress granules in human HeLa cells assessed as MLN51 and FMRP marker protein at >10 uM; assay type: functional, cell-based; in short: as §4
HL-60 [29] = experiment: Antiproliferative activity against human HL60 cells at 50 nM in presence of caspase inhibitor Z-VAD-FMK; assay type: functional, cell-based; in short: as §5
MCF7 [30] = experiment: Cytotoxicity against human MCF7 cells after 72 hrs by MTS assay; assay type: functional, cell-based; settings: Homo sapiens, MCF7, 72 h; read-out: IC50; in short: as §3
HL-60 [31] = experiment: Inhibition of proteasome activity in human HL60 cells at 2 to 20 nM
In short: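 Lysates of HL60 cells incubated with compound; in vitro chymotrypsin-like and trypsin-like proteasome activities measured with fluorogenic AMC substrates (LLVY-AMC, RLR-AMC).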

HeLa [32] = experiment: Induction of eIF-2alpha phosphorylation in human HeLa cells at 100 uM by Western blotting; assay type: functional, cell-based; in short: as §6
HCT-116 = experiment: Cytotoxicity against human HCT116 cells after 72 hrs by MTS assay; assay type: functional, cell-based; settings: HCT-116, 72 h; in short: as §3
HL-60 [33] = experiment: Cell cycle arrest in human HL60 cells assessed as increase in G0/G1 peak at 20 nM after 48 hrs by FACS analysis; assay type: functional, cell-based; in short: as §8
HeLa [34] = experiment: Induction of stress granules in human HeLa cells assessed as MLN51 and FMRP marker protein at 500 nM after 8 hrs; assay type: functional, cell-based; in short: as §4
HL-60 [35] = experiment: Induction of apoptosis in human HL60 cells assessed as caspase 3/7-mediated DEVD-AMC substrate cleavage at 24 to 72 hrs by spectroscopy; assay type: functional, cell-based
H9c2 [36] = experiment: Induction of apoptosis in rat H9c2 cells at 20 nM after 72 hrs by FACS analysis; assay type: cell-based; settings: h9c2, 72 h, 0.02 µM; in short: as §2

Sequence of ATP-dependent translocase ABCB1 (P08183 whole entry): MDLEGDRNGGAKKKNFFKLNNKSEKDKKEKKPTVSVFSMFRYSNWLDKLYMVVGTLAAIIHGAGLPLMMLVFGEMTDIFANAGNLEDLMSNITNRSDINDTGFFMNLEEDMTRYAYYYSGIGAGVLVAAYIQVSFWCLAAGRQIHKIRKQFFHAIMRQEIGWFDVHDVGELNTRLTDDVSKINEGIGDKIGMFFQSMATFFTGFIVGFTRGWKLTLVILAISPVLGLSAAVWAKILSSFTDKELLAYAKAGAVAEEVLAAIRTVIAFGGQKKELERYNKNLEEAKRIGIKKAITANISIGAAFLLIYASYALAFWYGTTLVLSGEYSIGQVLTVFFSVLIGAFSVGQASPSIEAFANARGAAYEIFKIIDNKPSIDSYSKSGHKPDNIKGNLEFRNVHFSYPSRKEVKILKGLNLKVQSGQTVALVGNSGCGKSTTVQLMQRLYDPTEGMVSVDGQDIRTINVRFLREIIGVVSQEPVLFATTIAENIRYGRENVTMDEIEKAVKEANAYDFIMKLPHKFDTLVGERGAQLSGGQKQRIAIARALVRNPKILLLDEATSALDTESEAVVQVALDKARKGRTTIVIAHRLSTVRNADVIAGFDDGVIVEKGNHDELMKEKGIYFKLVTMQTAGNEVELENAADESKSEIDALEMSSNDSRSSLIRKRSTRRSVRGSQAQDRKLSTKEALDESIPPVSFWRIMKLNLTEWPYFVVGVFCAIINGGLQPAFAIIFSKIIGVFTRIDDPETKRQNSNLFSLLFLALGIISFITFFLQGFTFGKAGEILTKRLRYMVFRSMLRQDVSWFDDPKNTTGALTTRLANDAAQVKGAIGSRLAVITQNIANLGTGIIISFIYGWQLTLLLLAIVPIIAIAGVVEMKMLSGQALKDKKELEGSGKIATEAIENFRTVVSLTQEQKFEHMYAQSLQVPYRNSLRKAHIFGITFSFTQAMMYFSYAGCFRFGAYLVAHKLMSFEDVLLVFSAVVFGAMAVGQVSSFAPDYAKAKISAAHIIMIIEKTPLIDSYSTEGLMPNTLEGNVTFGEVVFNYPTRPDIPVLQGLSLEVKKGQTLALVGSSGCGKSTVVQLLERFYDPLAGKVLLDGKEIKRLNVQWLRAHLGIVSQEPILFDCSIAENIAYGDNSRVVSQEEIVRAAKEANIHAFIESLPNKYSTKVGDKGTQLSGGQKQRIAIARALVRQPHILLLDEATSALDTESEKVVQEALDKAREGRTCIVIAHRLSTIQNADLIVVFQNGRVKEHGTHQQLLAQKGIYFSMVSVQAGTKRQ

For `COc1cc(OC)c2c(c1)O[C@@]1(c3ccc(Br)cc3)[C@H](c3ccccc3)C[C@@H](O)[C@@]21O`, the Activity (HepG2 [1]) was “Active”, the Activity (Mus musculus [2]) was “Non-toxic” and the Activity (H9c2 [3]) was “Not Active”. For the same compound, the IC50 (HepG2 [4]) was 4 nM, the Activity (HeLa [5]) was “Active” and the Activity (HeLa [6]) was “Active”. The IC50 (HL-60 [7]) was less than 1 nM, the Activity (HL-60 [8]) was “Active” and the Activity [9] was “Not Active”. The Activity (HL-60 [10]) was “inactive”, the IC50 (KB) was less than 1 nM and the IC50 (HCT-15) was 1 nM. For the same compound, the Activity (HeLa [11]) was “Active”, the Activity (HL-60 [12]) was “inactive” and the Activity (HL-60 [13]) was “inactive”. The Activity (H9c2 [14]) was “Non-toxic”, the Activity (HeLa [15]) was “Active” and the Activity (H9c2 [16]) was “Non-toxic”. For the same compound, the Activity (HL-60 [17]) was “Active”, the Activity (H9c2 [18]) was “Not Active” and the Activity (HeLa [19]) was “Active”. The Activity (Oryctolagus cuniculus) was “Active”, the Activity (HL-60 [20]) was “Active” and the IC50 [21] was 200 nM. For the same compound, the Activity (HL-60 [22]) was “inactive”, the Activity (HL-60 [23]) was “inactive” and the Activity (HeLa [24]) was “Active”. For the same compound, the IC50 (MCF7 [25]) was less than 1 nM, the Activity (HL-60 [26]) was “inactive” and the Activity (Mus musculus [27]) was “Non-toxic”. For the same compound, the Activity (HeLa [28]) was “Active”, the Activity (HL-60 [29]) was “inactive” and the IC50 (MCF7 [30]) was 1 nM. For the same compound, the Activity (HL-60 [31]) was “inactive”, the Activity (HeLa [32]) was “Active” and the IC50 (HCT-116) was less than 1 nM. For the same compound, the Activity (HL-60 [33]) was “Active”, the Activity (HeLa [34]) was “Active” and the Activity (HL-60 [35]) was “inactive”. The Activity (H9c2 [36]) was “Not Active”.

From ChEMBL document CHEMBL1152982, “Synthetic analogue of rocaglaol displays a potent and selective cytotoxicity in cancer cells: involvement of apoptosis inducing factor and caspase-12” (J Med Chem, 2009)
